Key:
[1] = system: cADPR-evoked Ca^2+ release; test: cADPR-evoked Ca2+ release in sea urchin egg homogenate; assay type: biochemical, Strongylocentrotus purpuratus; conditions: for inhibition of cADPR-evoked Ca2+ signals: primary screen, 6 min preincubation; for mode of inhibition of cADPR action: cADPR concentration-response curves at increasing inhibitor concentrations
Outline: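 Primary screen in S. purpuratus egg homogenate, loaded with Ca2+ and 3 μM fluo-3 at 17°C and diluted stepwise to 1.25% over 3 h. Fluo-3 was read at ex 485/em 525 nm. Library compounds at 25 μM final were preincubated for 6 min (35 cycles), then cADPR 300 nM final was added. Screens ran in singlicate or duplicate, with Z' calculated from vehicle and cADPR responses.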

[2] = system: mouse embryonic stem (ES) cells; conditions: 100 μM; ref Wei et al., 2012; cited from earlier work
[3] = system: NAADP-evoked Ca^2+ release; conditions: data from a recent screen against NAADP action; ref Gunaratne et al., 2018; cited from earlier work
[4] = biological target: RyR1 (Sus scrofa, UniProt P16960); test: [3H]-ryanodine binding to skeletal SR vesicles; design: species or system porcine
Outline: (§1)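 Porcine SR vesicles, skeletal (1 mg/mL, 10 nM [3H]-ryanodine) and cardiac (3 mg/mL, 7.5 nM [3H]-ryanodine), were incubated for 3 h at 37°C with test compound or 0.02% DMSO. The pH 7.0 K-PIPES buffer contained 150 mM KCl, 0.1 μM calmodulin, GSH, DTT, 1 mM EGTA and CaCl2 giving 100 nM or 30 μM free Ca2+. Non-specific binding was defined with 40 μM unlabeled ryanodine. Bound ligand was filtered and counted by scintillation, and expressed relative to DMSO. Three SR batches, triplicates.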

[5] = biological target: RyR2 (Sus scrofa, UniProt A0A5G2R1W3); test: [3H]-ryanodine binding to cardiac SR vesicles; design: species or system porcine
Outline: as §1

[6] = system: U2OS cells; test: cADPR microinjection into single U2OS cells expressing GCaMP-6M; assay type: cell-based, human; conditions: 5 μM preincubation; cADPR 30 μM pipette concentration
Outline: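 U2OS cells were transfected with GCaMP-6M two days prior, seeded on collagen dishes and perfused with Ca2+-free HBSS. Cells in 5 μM test compound or 0.05% DMSO were microinjected with intracellular buffer (110 mM KCl, 10 mM NaCl, 20 mM HEPES, pH 7.2) containing vehicle or cADPR, giving about 300 nM intracellular. Spinning-disk imaging (ex 488 nm) gave peak ΔF/F0 and area under curve. Data from three independent experiments, mean ± stdev.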

[7] = system: RyRs (caffeine-evoked Ca^2+ release); test: caffeine-evoked Ca2+ release in sea urchin egg homogenate; assay type: biochemical, Strongylocentrotus purpuratus; conditions: caffeine 15 mM
Outline: (§2)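 Fluo-3-loaded S. purpuratus egg homogenate (1.25%, pH 7.2 intracellular-like medium, 17°C loading) was preincubated with increasing test compound concentrations. Release was then evoked by cADPR 300 nM, caffeine 15 mM or ryanodine 100 μM, with fluorescence read at ex 485/em 525 nm. Concentration-response data came from three independent biological experiments with four technical replicates each.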

[8] = system: NAADP-evoked Ca^2+ release; test: NAADP-evoked Ca2+ release in sea urchin egg homogenate; assay type: biochemical, Strongylocentrotus purpuratus; conditions: NAADP 200 nM; at concentrations completely inhibiting cADPR-evoked signals
[9] = system: IP3-evoked Ca^2+ release; test: IP3-evoked Ca2+ release in sea urchin egg homogenate; assay type: biochemical, Strongylocentrotus purpuratus; conditions: IP3 500 nM; at concentrations completely inhibiting cADPR-evoked signals
[10] = system: cADPR-sensitive Ca^2+ stores; assay type: biochemical, Strongylocentrotus purpuratus; conditions: ≤100μM
[11] = system: human induced pluripotent stem cells (iPSCs); test: cardiomyocyte differentiation of induced pluripotent stem cells; assay type: cell-based; conditions: 1 μM for 5 days, versus control cultures
Outline: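 Human iPSCs derived from dermal fibroblasts were grown on Matrigel in mTeSR1 and differentiated by Wnt modulation (CHIR, then 5 μM IWP-4 at day 3). From day 0 they received 1 μM test compound (from a 10 mM DMSO stock) or DMSO for 23 h or 5 days. Troponin T-positive cells per Hoechst-stained nuclei were counted at day 8 or 15. Western blot troponin T was normalized to GAPDH as % vehicle. Three independent experiments, mean ± stdev.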

[12] = system: RyRs (ryanodine-evoked Ca^2+ release); test: ryanodine-evoked Ca2+ release in sea urchin egg homogenate; assay type: biochemical, Strongylocentrotus purpuratus; conditions: ryanodine 100 μM
Outline: as §2

RyR2, sequence (A0A5G2R1W3 20-4900): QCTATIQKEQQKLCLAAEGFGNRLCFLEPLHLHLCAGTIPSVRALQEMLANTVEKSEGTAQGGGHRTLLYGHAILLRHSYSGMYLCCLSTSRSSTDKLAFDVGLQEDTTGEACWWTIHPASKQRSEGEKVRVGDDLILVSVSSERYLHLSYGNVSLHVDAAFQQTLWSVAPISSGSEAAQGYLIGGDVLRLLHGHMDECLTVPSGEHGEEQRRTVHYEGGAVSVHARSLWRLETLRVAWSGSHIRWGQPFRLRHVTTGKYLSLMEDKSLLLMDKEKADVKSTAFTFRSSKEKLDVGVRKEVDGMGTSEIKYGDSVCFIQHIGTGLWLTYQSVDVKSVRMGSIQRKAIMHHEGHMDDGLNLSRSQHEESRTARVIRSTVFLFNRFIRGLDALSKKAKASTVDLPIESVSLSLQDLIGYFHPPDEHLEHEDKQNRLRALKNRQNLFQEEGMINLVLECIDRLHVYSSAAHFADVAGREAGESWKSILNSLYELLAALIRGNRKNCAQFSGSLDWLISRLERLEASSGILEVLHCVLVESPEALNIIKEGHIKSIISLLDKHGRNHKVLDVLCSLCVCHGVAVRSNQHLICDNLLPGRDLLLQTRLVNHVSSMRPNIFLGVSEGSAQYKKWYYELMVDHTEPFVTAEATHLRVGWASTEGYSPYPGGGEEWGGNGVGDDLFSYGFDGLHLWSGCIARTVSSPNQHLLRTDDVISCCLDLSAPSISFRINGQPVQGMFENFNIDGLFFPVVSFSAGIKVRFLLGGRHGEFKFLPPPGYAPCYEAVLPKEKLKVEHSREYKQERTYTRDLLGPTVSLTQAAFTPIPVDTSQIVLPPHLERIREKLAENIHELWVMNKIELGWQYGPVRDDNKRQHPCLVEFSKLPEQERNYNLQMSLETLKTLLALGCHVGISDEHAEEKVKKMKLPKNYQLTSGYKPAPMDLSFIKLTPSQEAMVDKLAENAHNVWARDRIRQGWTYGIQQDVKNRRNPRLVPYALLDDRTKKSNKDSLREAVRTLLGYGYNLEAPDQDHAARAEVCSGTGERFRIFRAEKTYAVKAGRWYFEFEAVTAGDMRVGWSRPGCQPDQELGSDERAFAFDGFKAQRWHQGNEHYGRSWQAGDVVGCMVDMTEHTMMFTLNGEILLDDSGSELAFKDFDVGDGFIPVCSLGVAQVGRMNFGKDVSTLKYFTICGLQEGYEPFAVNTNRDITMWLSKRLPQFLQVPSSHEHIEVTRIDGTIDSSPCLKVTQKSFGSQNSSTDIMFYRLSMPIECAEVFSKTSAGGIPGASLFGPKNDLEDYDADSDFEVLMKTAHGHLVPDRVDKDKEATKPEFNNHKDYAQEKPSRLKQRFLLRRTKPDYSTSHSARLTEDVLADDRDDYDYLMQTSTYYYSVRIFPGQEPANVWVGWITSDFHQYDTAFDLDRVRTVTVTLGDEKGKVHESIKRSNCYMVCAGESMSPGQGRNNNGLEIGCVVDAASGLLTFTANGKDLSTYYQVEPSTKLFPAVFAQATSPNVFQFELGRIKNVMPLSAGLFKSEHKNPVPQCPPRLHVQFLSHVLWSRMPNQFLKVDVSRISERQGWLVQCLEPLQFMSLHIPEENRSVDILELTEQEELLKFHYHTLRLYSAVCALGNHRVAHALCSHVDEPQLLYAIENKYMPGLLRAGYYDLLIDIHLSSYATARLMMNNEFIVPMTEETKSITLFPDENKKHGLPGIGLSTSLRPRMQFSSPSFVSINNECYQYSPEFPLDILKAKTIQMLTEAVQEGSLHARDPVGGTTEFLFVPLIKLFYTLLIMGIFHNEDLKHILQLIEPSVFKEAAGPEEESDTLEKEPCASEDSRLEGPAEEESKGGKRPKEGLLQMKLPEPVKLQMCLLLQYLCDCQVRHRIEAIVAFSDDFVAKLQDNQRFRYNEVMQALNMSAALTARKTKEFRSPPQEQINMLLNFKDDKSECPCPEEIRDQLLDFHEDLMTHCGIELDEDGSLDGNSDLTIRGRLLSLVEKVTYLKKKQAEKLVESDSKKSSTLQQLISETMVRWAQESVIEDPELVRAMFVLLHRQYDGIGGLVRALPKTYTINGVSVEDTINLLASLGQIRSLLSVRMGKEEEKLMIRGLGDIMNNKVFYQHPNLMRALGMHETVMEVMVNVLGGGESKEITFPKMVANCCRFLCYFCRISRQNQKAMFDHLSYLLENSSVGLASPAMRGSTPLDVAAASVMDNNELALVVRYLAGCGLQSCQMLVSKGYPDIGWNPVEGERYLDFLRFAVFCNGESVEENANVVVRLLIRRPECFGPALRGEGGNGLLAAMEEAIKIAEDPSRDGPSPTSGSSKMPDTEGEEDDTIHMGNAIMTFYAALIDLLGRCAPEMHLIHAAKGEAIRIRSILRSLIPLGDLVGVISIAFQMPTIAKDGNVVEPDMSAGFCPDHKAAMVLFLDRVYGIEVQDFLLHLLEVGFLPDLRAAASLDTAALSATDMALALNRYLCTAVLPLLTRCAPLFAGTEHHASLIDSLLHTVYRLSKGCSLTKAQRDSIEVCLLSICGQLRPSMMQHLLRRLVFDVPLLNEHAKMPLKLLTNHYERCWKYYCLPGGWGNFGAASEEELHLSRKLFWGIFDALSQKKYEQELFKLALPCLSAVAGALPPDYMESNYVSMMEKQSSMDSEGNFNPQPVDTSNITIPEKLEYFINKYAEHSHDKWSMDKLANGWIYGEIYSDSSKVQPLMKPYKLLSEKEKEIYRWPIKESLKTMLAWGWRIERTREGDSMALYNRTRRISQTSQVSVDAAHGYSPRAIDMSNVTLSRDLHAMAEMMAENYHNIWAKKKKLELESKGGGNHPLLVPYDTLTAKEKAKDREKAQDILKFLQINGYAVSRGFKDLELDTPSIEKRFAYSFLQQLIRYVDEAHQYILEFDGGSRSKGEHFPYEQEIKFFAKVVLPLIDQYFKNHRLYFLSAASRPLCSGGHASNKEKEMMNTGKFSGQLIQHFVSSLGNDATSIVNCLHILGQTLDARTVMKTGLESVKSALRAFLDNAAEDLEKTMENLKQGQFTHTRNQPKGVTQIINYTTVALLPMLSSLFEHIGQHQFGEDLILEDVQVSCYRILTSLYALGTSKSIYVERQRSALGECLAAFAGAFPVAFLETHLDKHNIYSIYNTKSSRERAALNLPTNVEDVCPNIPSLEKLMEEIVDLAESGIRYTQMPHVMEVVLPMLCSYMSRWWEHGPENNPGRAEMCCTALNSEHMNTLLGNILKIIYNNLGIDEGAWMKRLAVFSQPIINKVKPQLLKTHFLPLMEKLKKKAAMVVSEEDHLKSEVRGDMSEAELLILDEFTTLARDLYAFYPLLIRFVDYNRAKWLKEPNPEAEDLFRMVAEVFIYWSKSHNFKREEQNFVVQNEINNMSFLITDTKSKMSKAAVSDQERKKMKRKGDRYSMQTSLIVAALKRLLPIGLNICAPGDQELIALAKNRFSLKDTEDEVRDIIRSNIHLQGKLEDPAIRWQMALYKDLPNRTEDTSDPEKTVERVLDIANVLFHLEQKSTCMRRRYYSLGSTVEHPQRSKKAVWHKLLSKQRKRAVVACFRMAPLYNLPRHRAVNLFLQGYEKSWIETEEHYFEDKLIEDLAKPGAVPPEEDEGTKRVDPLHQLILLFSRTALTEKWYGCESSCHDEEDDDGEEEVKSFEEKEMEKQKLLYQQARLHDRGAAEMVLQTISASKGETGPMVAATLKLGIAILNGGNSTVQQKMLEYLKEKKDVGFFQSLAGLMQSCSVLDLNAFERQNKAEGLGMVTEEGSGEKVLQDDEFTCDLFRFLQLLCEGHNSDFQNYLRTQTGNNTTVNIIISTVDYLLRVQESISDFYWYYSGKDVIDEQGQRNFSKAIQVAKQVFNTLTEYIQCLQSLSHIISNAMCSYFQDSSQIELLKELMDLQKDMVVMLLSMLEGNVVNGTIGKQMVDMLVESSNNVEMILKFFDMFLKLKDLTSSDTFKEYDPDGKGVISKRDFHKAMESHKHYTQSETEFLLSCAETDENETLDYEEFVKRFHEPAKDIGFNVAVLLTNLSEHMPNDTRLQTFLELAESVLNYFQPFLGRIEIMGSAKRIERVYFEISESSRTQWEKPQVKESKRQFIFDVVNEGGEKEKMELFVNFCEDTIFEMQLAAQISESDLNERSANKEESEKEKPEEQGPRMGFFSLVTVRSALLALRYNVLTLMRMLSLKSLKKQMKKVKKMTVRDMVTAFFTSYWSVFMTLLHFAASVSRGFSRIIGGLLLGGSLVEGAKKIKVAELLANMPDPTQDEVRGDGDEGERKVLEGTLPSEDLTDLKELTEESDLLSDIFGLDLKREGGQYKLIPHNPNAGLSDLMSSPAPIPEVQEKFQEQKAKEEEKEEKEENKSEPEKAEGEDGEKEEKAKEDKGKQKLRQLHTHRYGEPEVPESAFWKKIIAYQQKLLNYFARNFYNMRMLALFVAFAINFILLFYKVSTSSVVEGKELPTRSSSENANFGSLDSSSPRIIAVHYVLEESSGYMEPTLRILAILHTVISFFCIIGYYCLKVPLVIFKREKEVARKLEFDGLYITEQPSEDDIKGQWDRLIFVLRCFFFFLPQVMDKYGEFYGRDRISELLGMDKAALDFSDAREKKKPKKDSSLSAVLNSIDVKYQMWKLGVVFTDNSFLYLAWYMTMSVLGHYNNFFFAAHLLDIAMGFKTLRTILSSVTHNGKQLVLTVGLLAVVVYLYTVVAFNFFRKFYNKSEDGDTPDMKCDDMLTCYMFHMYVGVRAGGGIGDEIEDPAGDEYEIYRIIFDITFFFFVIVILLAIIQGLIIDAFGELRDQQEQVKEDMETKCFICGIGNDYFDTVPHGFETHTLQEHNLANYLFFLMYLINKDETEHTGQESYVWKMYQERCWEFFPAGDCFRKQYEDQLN

With `COCCOC(=O)C1=C(C)NC(C)=C(C(=O)OC(C)C)C1c1cccc([N+](=O)[O-])c1` (centres unmarked) [nimodipine, 3-O-(2-methoxyethyl) 5-O-propan-2-yl 2,6-dimethyl-4-(3-nitrophenyl)-1,4-dihydropyridine-3,5-dicarboxylate] the “inhibition of cADPR-evoked Ca2+ signals” value ([1]; 25 μM) was about 5%.

For `COC(=O)C1=C(C)NC(C)=C(C(=O)OC)C1c1ccccc1[N+](=O)[O-]` [nifedipine, dimethyl 2,6-dimethyl-4-(2-nitrophenyl)-1,4-dihydropyridine-3,5-dicarboxylate], the “inhibition of cADPR-evoked Ca2+ signals” value ([1]; 25 μM) was about 3%.

In the case of 8-Br-cADPR, the “effect on generation of cardiomyocytes” value [2] is listed as “promoted the generation of cardiomyocytes”.

In the case of `NC(=S)c1ccc[n+]([C@@H]2O[C@H](COP(=O)([O-])OP(=O)(O)OC[C@H]3O[C@@H](n4cnc5c(N)ncnc54)[C@H](OP(=O)(O)O)[C@@H]3O)[C@@H](O)[C@H]2O)c1` [thio-NADP], the “effect on NAADP-evoked Ca2+ responses in screen” value [3] is listed as “selectively desensitized”.

In the case of `N=c1c2ncn3c2ncn1[C@@H]1O[C@H](COP(=O)(O)OP(=O)(O)OC[C@H]2O[C@@H]3[C@H](O)[C@@H]2O)[C@@H](O)[C@H]1O` [cADPR, cyclic adenosine 5′-diphosphate ribose], the “effect on [3H]-ryanodine binding” value ([4]; contracting 30 μM free Ca2+) is reported as “did not elicit any effects”, the “effect on [3H]-ryanodine binding” value ([4]; relaxed 100 nM free Ca2+) is reported as “did not elicit any effects” and the “effect on [3H]-ryanodine binding” value ([5]; contracting 30 μM free Ca2+) is reported as “did not elicit any effects”. The “effect on [3H]-ryanodine binding” value ([5]; relaxed 100 nM free Ca2+) was “did not elicit any effects”.

In the case of `CNc1ccc2oc(C[C@H]3O[C@@]4(CC[C@H]3C)O[C@H]([C@H](C)C(=O)c3ccc[nH]3)[C@H](C)C[C@H]4C)nc2c1C(=O)O` [A23187], the “effect on NAADP-evoked Ca2+ responses in screen” value [3] is given as “inhibited” and the “effect on cADPR-evoked Ca2+ responses in primary screen” value ([1]; 25 μM, positive control) is given as “inhibited”.

In the case of `N=c1c2cc(Br)n3c2ncn1[C@@H]1O[C@H](COP(=O)(O)OP(=O)(O)OC[C@H]2O[C@@H]3C(O)[C@H]2O)C(O)C1O` (some centres unmarked) [8-Br-7-deaza-cADPR], the “mode of inhibition of cADPR action” value [1] is reported as “competitive inhibitors”.

In the case of `CC1=C(C(=O)OC2CCCCC2)C(c2ccc([N+](=O)[O-])cc2)C2=C(CC(C)(C)CC2=O)N1` (centres unmarked) [FLI-06, cyclohexyl 2,7,7-trimethyl-4-(4-nitrophenyl)-5-oxo-1,4,5,6,7,8-hexahydroquinoline-3-carboxylate], the “effect on [3H]-ryanodine binding” value ([4]; contracting 30 μM free Ca2+) is reported as “inhibited”, the “effect on [3H]-ryanodine binding” value ([4]; relaxed 100 nM free Ca2+) is reported as “inhibited” and the “effect on cADPR-evoked Ca2+ transient” value [6] is reported as “reduced”. For the same compound, the “effect on caffeine-evoked Ca2+ release” value [7] was “blocked”, the “effect on NAADP-evoked Ca2+ release” value [8] was “did not impact” and the “effect on IP3-evoked Ca2+ release” value [9] was “did not impact”. The “intrinsic agonist activity (Ca2+ elevation without cADPR)” value [10] was “did not result from any intrinsic agonist activity”, the “effect on [3H]-ryanodine binding” value ([5]; contracting 30 μM free Ca2+) was “inhibited” and the “effect on [3H]-ryanodine binding” value ([5]; relaxed 100 nM free Ca2+) was “inhibited”. The “effect on cADPR-evoked Ca2+ signals” value ([1]; cADPR 300 nM) was “blocked”, the “mode of inhibition of cADPR action” value [1] was “non-competitive inhibition” and the IC50 ([1]; read-out: IC50, inhibition of cADPR-evoked Ca2+ release, sea urchin egg homogenate, cADPR 300 nM) was 260 ± 23 nM. The contraction phenotype [11] was “earlier contraction phenotype”, the “expression of cardiomyocyte-specific troponin T” value [11] was “enhanced expression” and the “effect on ryanodine-evoked Ca2+ release” value [12] was “blocked”.
